Rows were chosen to be rich in hits. Some 2.3% of all compounds tested hit in one or more screens of this group.
TRPC6 inhibitor – blocks the mouse TRPC6 cation channel; B-score at 10 µM; 1.1% of 310,000 active; HEK293-TRPC6, membrane potential dye, ACh-evoked depolarization; active compounds read low;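 active means B-score under library mean minus 3 SD, initial fluorescence not abnormally high, positive integrated signal ratio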;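 further: B-score derived from integrated fluorescence ratio over the kinetic read; more negative B-score means stronger inhibition of depolarization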
TRPC4 block – TRPC4 (mouse) channel inhibition. 0.39% of 300,000 active. B-score at 10 µM. HEK293 TRPC4beta/mu-opioid, DAMGO-evoked Fluo4 calcium flux; active compounds read low. Q9QUQ5;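 active means B-score over 3 SD under the library average, no early fluorescence shift, positive overall ratio signal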
Target sequence (Q9QUQ5 whole entry, looked up): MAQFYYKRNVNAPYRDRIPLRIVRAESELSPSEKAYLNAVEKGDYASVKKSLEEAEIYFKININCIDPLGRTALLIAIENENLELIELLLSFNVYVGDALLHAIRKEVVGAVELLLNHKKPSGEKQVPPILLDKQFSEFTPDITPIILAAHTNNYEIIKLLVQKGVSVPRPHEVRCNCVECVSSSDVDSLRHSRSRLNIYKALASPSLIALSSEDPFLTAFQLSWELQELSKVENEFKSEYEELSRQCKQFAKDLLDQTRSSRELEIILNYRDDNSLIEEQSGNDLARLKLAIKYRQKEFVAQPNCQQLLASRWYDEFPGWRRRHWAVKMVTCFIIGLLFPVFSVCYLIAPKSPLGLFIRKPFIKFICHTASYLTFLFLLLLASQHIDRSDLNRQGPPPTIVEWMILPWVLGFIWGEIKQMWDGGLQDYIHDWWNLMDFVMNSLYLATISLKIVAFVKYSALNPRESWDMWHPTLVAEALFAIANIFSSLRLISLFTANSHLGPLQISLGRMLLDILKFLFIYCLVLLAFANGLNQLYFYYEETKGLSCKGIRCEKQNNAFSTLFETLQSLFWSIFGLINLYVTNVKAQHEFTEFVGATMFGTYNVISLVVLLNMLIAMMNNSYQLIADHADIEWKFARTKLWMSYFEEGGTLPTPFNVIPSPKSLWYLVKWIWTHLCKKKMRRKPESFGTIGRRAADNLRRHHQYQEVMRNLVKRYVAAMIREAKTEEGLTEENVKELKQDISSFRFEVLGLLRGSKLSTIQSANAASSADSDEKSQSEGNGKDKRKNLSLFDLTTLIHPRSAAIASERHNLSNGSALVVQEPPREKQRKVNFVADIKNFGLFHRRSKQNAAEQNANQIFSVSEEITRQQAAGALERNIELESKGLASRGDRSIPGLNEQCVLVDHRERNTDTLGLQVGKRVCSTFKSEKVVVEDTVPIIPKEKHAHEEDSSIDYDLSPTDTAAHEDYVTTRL
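System: stable TRPC4beta/mu-opioid receptor HEK293 cells; Dosing: single-point compound dosing; Measured by: Fluo4 Ca2+ flux fluorescence; Read-out basis: per-well B score of integrated baseline-normalized Fluo4 ratio.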
TRPC4 act – TRPC4 (mouse) channel activation | Q9QUQ5 | HEK293 TRPC4beta/mu-opioid, Fluo4 calcium fluorescence; active compounds read high | B-score at 10 µM | 0.49% of 310,000 active;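 active means B-score above 5 SD of library B-scores, and initial fluorescence ratio not above library mean plus 5 SD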;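 further: positive B-score marks a calcium rise read as TRPC4 activation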
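Test system: HEK293 cells stably co-expressing mouse TRPC4beta and mu-opioid receptor | Schedule: Fluo4 dye loading 45 min at room temperature, 110 s recording | Measured by: Kinetic Fluo4 calcium fluorescence, 5 s baseline at 1 Hz | Evaluation: B score of integrated ratio | Controls: Buffer (low) and maximal DAMGO (high)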
TRPC6 act – activates the mouse TRPC6 cation channel | Q61143 | HEK293-TRPC6 membrane potential dye fluorescence; active compounds read high | B-score at 10 µM | 0.13% of 310,000 active | AID 2550;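 active means B-score of the integrated fluorescence ratio above library mean plus 3 SD, and starting fluorescence ratio within library mean plus 5 SD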;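 further: higher score means more depolarization so channel activation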
TRPC4 potent – allosteric potentiators of mouse TRPC4 channel. HEK293 TRPC4beta/mu-opioid, DAMGO EC20, Fluo-4 Ca2+ flux; active compounds read high. B-score at 10 µM. 0.42% of 310,000 active;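 active means B-score of calcium response area above 5 SD of library B-scores, with initial fluorescence ratio within 5 SD of library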
A number is an active result; 0 = inactive.

SMILES	TRPC6 inhibitor	TRPC4 block	TRPC4 act	TRPC6 act	TRPC4 potent
Cc1cc(CN2CCCC(C(=O)Nc3ccc(-c4nc5ccccc5[nH]4)cc3)C2)n[nH]1 (stereo unspecified)	0	-5	0	0	0
COc1ccc(N2CCN(C(CNC(=O)C(C)C)c3ccc4c(c3)OCO4)CC2)cc1 (stereo unspecified)	0	0	51	0	0
O=C(Nc1ncc([N+](=O)[O-])s1)c1cccc([N+](=O)[O-])c1	0	0	0	0	0
COc1ccc(C(=O)CCC(=O)Nc2cccc(Cl)c2)cc1	0	0	0	0	18
COc1ccc(C2NC(C(=O)O)Cc3c2[nH]c2ccccc32)cc1CN1CCN(c2ccc(F)cc2)CC1 (stereo unspecified)	0	-6	0	0	0
Cc1cc(C)c(S(=O)(=O)NC2CCN(Cc3ccccc3)CC2)c(C)c1	0	0	0	0	0
CN(C)CCN1C(=O)C2C(C(=O)Nc3cc(Cl)cc(Cl)c3)C3C=CC2(O3)C1C(=O)NC1CCCCC1 (stereo unspecified)	0	-7	0	0	0
c1ccc(N2CCN(Cc3nc4ccccc4[nH]3)CC2)nc1	0	0	0	0	0
CCN1CCN(c2cc(C)c3cc(NC(=O)CCC(=O)N4CCN(c5ccccc5)CC4)ccc3n2)CC1	0	0	0	0	0
CCN(CC)C(=O)CN1CCN(Cc2ccc3c(c2)OCO3)CC1	0	0	0	0	0
CCOC(=O)C1=NN(C(=O)c2cccc(Br)c2)C(O)(C(C)(C)C)C1 (stereo unspecified)	0	0	180	0	0
Cc1ccc(S(=O)(=O)NCCC(=O)NCC(c2ccco2)N2CCCCC2)cc1C (stereo unspecified)	0	-6	72	0	0
OC(CNCCc1ccc(C(F)(F)F)cc1)COc1ccc2ccccc2c1 (stereo unspecified)	0	0	0	0	24
O=C(CN1CCCN(S(=O)(=O)c2ccc(F)cc2)CC1)Nc1ccccc1Br	0	-6	0	0	0
COc1ccccc1N1CCN(C(c2cccs2)C(C)NC(=O)c2cccs2)CC1 (stereo unspecified)	0	0	84	0	0
COc1cc(/C=C2\C(=O)ON=C2c2ccccc2)cc(Cl)c1O	0	-8	0	0	0
CN(C)S(=O)(=O)c1cccc(NC(=O)COC(=O)c2cc(=O)c3ccccc3o2)c1	0	0	0	0	0
C/C(=C\c1cccc(Cl)c1Cl)C(=O)c1c(C)cc(C)[nH]c1=O	0	0	0	0	19
CCOC(=O)C1(Cc2cccc(F)c2)CCN(Cc2cn(CC)nc2C)CC1	0	0	78	0	0
N#CC(c1ccc(Cl)cc1)c1cccc(Cl)n1 (stereo unspecified)	0	0	0	0	0
CCOc1ccc(-n2c(C)c(C(C)=O)c3cc(O)ccc32)cc1	0	0	0	0	11
CCCc1nc2ccccc2n1Cc1ccccc1OC	0	-7	0	0	0
CCn1c(SCC(=O)NNC(=O)c2ccc(OC)cc2)nnc1-c1ccco1	0	0	0	0	0
C=CCn1c(SCC(=O)OC)nc2sc3c(c2c1=O)CCN(C)C3	-5.7	0	0	0	0
CC(=O)Nc1ccc(N/C(N)=N/c2nc(C)cc(C)n2)cc1	0	0	0	0	0
SMILES	TRPC6 inhibitor	TRPC4 block	TRPC4 act	TRPC6 act	TRPC4 potent
CCCS(=O)(=O)c1c(S(=O)(=O)CCC)c2ccc(C(N)=O)cn2c1C(=O)c1ccc(OC)cc1	0	0	0	0	20
COc1ccccc1/C=C/C=N/N1CCN(Cc2ccccc2)CC1	0	0	0	0	0
Cc1nnc2sc(-c3csc4c3CCCC4)nn12	0	-6	0	0	0
O=C(/C=C/c1ccccc1)NC(=S)NNC(=O)Cc1cccs1	0	0	0	0	0
COc1cc(/C=C/C(=O)OCC(=O)Nc2c(C)n(C)n(-c3ccccc3)c2=O)ccc1O	0	0	0	0	0
O=C(NC1CCCCCCC1)c1cnccn1	0	0	0	0	12
CC(=O)N(c1ccc(C)cc1)c1nc(C)cc(C)c1C#N	0	0	0	0	0
COc1ccc(C(=O)NNC(=O)C(=O)Nc2cccc3ccccc23)cc1	0	0	0	0	0
COc1cccc(Nc2nc(C)cc(C)c2C(N)=O)c1	0	0	0	0	0
Oc1c(Br)cc(Br)c(/C=N/n2c(-c3ccccc3)n[nH]c2=S)c1Br	0	0	0	0	28
O=C(NCCN1CCCC1)c1ccc2c(c1)N(Cc1cccc(Cl)c1)C(=O)c1ccccc1S2(=O)=O	0	0	0	0	0
O=C(CN1CCCCC1)Nc1ccccc1Oc1ccccc1	0	-5	0	0	0
COC(=O)c1c(-c2c(Cl)cccc2Cl)noc1C(=O)NNC(=O)N(C)C	0	0	0	0	0
O=C(Oc1ccccc1F)c1ccc2c(=O)n3c(nc2c1)CCC3	0	0	0	0	0
COc1ccccc1CCc1nnc(CCC(=O)NCCCOc2cccnc2)o1	0	-6	0	0	0
CCN(CC)CCN1C(=O)C2C(C(=O)Nc3ccc(C(C)C)cc3)C3C=CC2(O3)C1C(=O)NC1CCCCC1 (stereo unspecified)	0	-6	63	0	0
COc1ccc(NS(=O)(=O)c2cccc(C(=O)Nc3cccc(C(=O)O)c3)c2)cc1	0	0	0	0	0
Cc1ccc(CC2SC(N=C(N)N)=NC2=O)cc1 (stereo unspecified)	0	0	0	0	0
CCN(CC)CCSc1nc2ccc(OC)cc2[nH]1	0	0	124	0	0
CCN(CC)CCN(Cc1cc2ccc(C)cc2[nH]c1=O)C(=S)Nc1ccccc1C(=O)OC	0	-6	0	0	0
CSc1nn2c(C(F)(F)F)cc(C(F)(F)F)nc2c1C(=O)O	0	0	0	0	0
COc1ccc(CCNC(C)=O)cc1	0	0	0	0	0
CCOC(=O)C1CCN(C(c2cc3c(C)ccc(C)c3[nH]c2=O)c2nnnn2C2CCCCC2)CC1 (stereo unspecified)	0	0	0	0	0
COC(=O)[C@@]12CCCN1[C@H](c1ccc(-c3ccc(OC)cc3)cc1)[C@@H]1C(=O)N(C)C(=O)[C@@H]12	0	0	0	0	24
Cc1ccc(C(=O)C(c2ccccc2)N2Cc3ccccc3C2=N)cc1 (stereo unspecified)	0	0	210	0	0
CN(C)CCOC(=O)c1cccc(Br)c1	0	0	44	0	10
CC1(C)CC(=O)C2(CC3=C(CC(C)(C)CC3=O)O2)C(=O)C1	0	0	0	0	0
O=[N+]([O-])c1ccc(C2CNC(c3ccccc3)O2)cc1 (stereo unspecified)	0	0	0	0	14
CC(=O)n1cc([C@H]2C=C(C(=O)NCc3ccccc3)O[C@@H](OCc3ccc(CO)cc3)C2)c2ccccc21	0	0	244	0	0
CCn1cc(CN2CCCC(C(=O)Nc3cccc(-c4cc5ccccc5[nH]4)c3)C2)c(C)n1 (stereo unspecified)	0	0	0	0	0

Source: PubChem BioAssay (Johns Hopkins Ion Channel Center)
